# Results taken from ChEMBL document CHEMBL1151448, “Comparative antianaerobic activities of doripenem determined by MIC and time-kill analysis” (2008).
# Legend:
# Type in all cases: functional
# Bacteroides fragilis [1] = assay: Antimicrobial activity against beta lactamase-positive Bacteroides fragilis isolated from intra-abdominal infection and pelvic inflammatory disease patients after 48 hrs by agar dilution method
# Procedure, shortened: (§1)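 CLSI agar dilution on brucella blood agar supplemented with laked sheep blood, hemin and vitamin K. Inocula of about 1 × 10^5 CFU/spot were applied by Steers replicator, and plates were incubated 48 h at 35°C in an anaerobic glove box. MIC was the concentration giving marked growth reduction versus the anaerobic control plate. QC strains were included each run, and β-lactamase was detected by Cefinase disk.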
# [2] = test system: Bacteroides thetaiotaomicron; assay: Antimicrobial activity against beta lactamase-positive Bacteroides thetaiotaomicron isolated from intra-abdominal infection and pelvic inflammatory disease patients after 48 hrs by agar dilution method; procedure, shortened: as §1
# Bacteroides fragilis [3] = assay: Antimicrobial activity against beta lactamase-positive Bacteroides fragilis isolated from intra-abdominal infection and pelvic inflammatory disease patients after 48 hrs by time kill analysis
# Procedure, shortened: (§2)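 The MIC was read by inspecting macrodilution time-kill tubes. Vials held prereduced brucella broth with 5% laked horse blood cells, hemin 5 μg/ml and vitamin K1 1 μg/ml. Final inoculum was 10^6–10^7 CFU/ml, prepared inside the anaerobe chamber. Vials were incubated 48 h at 35°C in a shaking water bath.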
# Prevotella intermedia [4] = assay: Antimicrobial activity against beta lactamase-positive Prevotella intermedia isolated from intra-abdominal infection and pelvic inflammatory disease patients after 48 hrs by time kill analysis; procedure, shortened: as §2
# Finegoldia magna [5] = assay: Antimicrobial activity against beta lactamase-positive Finegoldia magna isolated from intra-abdominal infection and pelvic inflammatory disease patients after 48 hrs by time kill analysis; procedure, shortened: as §2
# Clostridium perfringens [6] = assay: Antimicrobial activity against Clostridium perfringens isolated from intra-abdominal infection and pelvic inflammatory disease patients after 48 hrs by time kill analysis
# Procedure, shortened: (§3)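 Macrodilution in prereduced brucella broth with 5% laked horse blood cells, 5 μg/ml hemin and 1 μg/ml vitamin K1. Final inoculum 10^6 to 10^7 CFU/ml, prepared inside the anaerobe chamber. Vials incubated 48 h at 35°C in a shaking water bath. MIC read by inspecting the time-kill tubes, alongside an antibiotic-free growth control.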
# Clostridioides difficile [7] = assay: Antimicrobial activity against Clostridium difficile isolated from intra-abdominal infection and pelvic inflammatory disease patients after 48 hrs by time kill analysis; procedure, shortened: as §3
# Bacteroides ovatus = assay: Antimicrobial activity against beta lactamase-positive Bacteroides ovatus isolated from intra-abdominal infection and pelvic inflammatory disease patients after 48 hrs by agar dilution method; procedure, shortened: as §1
# Phocaeicola vulgatus = assay: Antimicrobial activity against beta lactamase-positive Bacteroides vulgatus isolated from intra-abdominal infection and pelvic inflammatory disease patients after 48 hrs by agar dilution method; procedure, shortened: as §1
# [8] = test system: Parabacteroides distasonis; assay: Antimicrobial activity against beta lactamase-positive Bacteroides distasonis isolated from intra-abdominal infection and pelvic inflammatory disease patients after 48 hrs by agar dilution method; procedure, shortened: as §1
# Prevotella bivia = assay: Antimicrobial activity against beta lactamase-positive Prevotella bivia isolated from intra-abdominal infection and pelvic inflammatory disease patients after 48 hrs by agar dilution method; procedure, shortened: as §1
# Prevotella disiens = assay: Antimicrobial activity against beta lactamase-positive Prevotella disiens isolated from intra-abdominal infection and pelvic inflammatory disease patients after 48 hrs by agar dilution method; procedure, shortened: as §1
# Prevotella intermedia [9] = assay: Antimicrobial activity against beta lactamase-positive Prevotella intermedia isolated from intra-abdominal infection and pelvic inflammatory disease patients after 48 hrs by agar dilution method; procedure, shortened: as §1
# Prevotella nigrescens = assay: Antimicrobial activity against beta lactamase-positive Prevotella nigrescens isolated from intra-abdominal infection and pelvic inflammatory disease patients after 48 hrs by agar dilution method; procedure, shortened: as §1
# [10] = test system: Prevotella melaninogenica; assay: Antimicrobial activity against beta lactamase-positive Prevotella melaninogenica isolated from intra-abdominal infection and pelvic inflammatory disease patients after 48 hrs by agar dilution method; procedure, shortened: as §1
# Prevotella denticola = assay: Antimicrobial activity against beta lactamase-positive Prevotella denticola isolated from intra-abdominal infection and pelvic inflammatory disease patients after 48 hrs by agar dilution method; procedure, shortened: as §1
# Prevotella corporis = assay: Antimicrobial activity against beta lactamase-positive Prevotella corporis isolated from intra-abdominal infection and pelvic inflammatory disease patients after 48 hrs by agar dilution method; procedure, shortened: as §1
# Prevotella buccae = assay: Antimicrobial activity against beta lactamase-positive Prevotella buccae isolated from intra-abdominal infection and pelvic inflammatory disease patients after 48 hrs by agar dilution method; conditions: Segatella buccae; procedure, shortened: as §1
# [11] = test system: Porphyromonas asaccharolytica; assay: Antimicrobial activity against Porphyromonas asaccharolyticus isolated from intra-abdominal infection and pelvic inflammatory disease patients after 48 hrs by agar dilution method; procedure, shortened: as §1
# Porphyromonas gingivalis = assay: Antimicrobial activity against Porphyromonas gingivalis isolated from intra-abdominal infection and pelvic inflammatory disease patients after 48 hrs by agar dilution method; procedure, shortened: as §1
# Porphyromonas levii = assay: Antimicrobial activity against Porphyromonas levii isolated from intra-abdominal infection and pelvic inflammatory disease patients after 48 hrs by agar dilution method; procedure, shortened: as §1
# Fusobacterium nucleatum = assay: Antimicrobial activity against beta lactamase-positive Fusobacterium nucleatum isolated from intra-abdominal infection and pelvic inflammatory disease patients after 48 hrs by agar dilution method; procedure, shortened: as §1
# [12] = test system: Fusobacterium necrophorum; assay: Antimicrobial activity against Fusobacterium necrophorum isolated from intra-abdominal infection and pelvic inflammatory disease patients after 48 hrs by agar dilution method; procedure, shortened: as §1
# Fusobacterium varium = assay: Antimicrobial activity against Fusobacterium varium isolated from intra-abdominal infection and pelvic inflammatory disease patients after 48 hrs by agar dilution method; procedure, shortened: as §1
# Fusobacterium mortiferum = assay: Antimicrobial activity against beta lactamase-positive Fusobacterium mortiferum isolated from intra-abdominal infection and pelvic inflammatory disease patients after 48 hrs by agar dilution method; procedure, shortened: as §1
# Finegoldia magna [13] = assay: Antimicrobial activity against Finegoldia magna isolated from intra-abdominal infection and pelvic inflammatory disease patients after 48 hrs by agar dilution method; procedure, shortened: as §1
# Parvimonas micra = assay: Antimicrobial activity against Micromonas micros isolated from intra-abdominal infection and pelvic inflammatory disease patients after 48 hrs by agar dilution method; procedure, shortened: as §1
# [14] = test system: Peptostreptococcus anaerobius; assay: Antimicrobial activity against Peptostreptococcus anaerobius isolated from intra-abdominal infection and pelvic inflammatory disease patients after 48 hrs by agar dilution method; procedure, shortened: as §1
# Anaerococcus prevotii = assay: Antimicrobial activity against Anaerococcus prevotii isolated from intra-abdominal infection and pelvic inflammatory disease patients after 48 hrs by agar dilution method; procedure, shortened: as §1
# Anaerococcus tetradius = assay: Antimicrobial activity against Anaerococcus tetradius isolated from intra-abdominal infection and pelvic inflammatory disease patients after 48 hrs by agar dilution method; procedure, shortened: as §1
# [15] = test system: Peptoniphilus asaccharolyticus; assay: Antimicrobial activity against Peptoniphilus asaccharolyticus isolated from intra-abdominal infection and pelvic inflammatory disease patients after 48 hrs by agar dilution method; procedure, shortened: as §1
# Clostridium perfringens [16] = assay: Antimicrobial activity against Clostridium perfringens isolated from intra-abdominal infection and pelvic inflammatory disease patients after 48 hrs by agar dilution method
# Procedure, shortened: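 CLSI agar dilution on brucella blood agar supplemented with laked sheep blood, hemin and vitamin K. Inoculum about 1 × 10^5 CFU/spot, applied by Steers replicator. Plates incubated 48 h at 35°C in an anaerobic glove box. MIC is the concentration giving marked growth reduction versus the anaerobic control plate. Standard QC strains included in each run.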
# Clostridioides difficile [17] = assay: Antimicrobial activity against Clostridium difficile isolated from intra-abdominal infection and pelvic inflammatory disease patients after 48 hrs by agar dilution method; procedure, shortened: as §1
# [Clostridium] innocuum = Antimicrobial activity against Clostridium innocuum isolated from intra-abdominal infection and pelvic inflammatory disease patients after 48 hrs by agar dilution method; procedure, shortened: as §1
# Thomasclavelia ramosa = assay: Antimicrobial activity against Clostridium ramosum isolated from intra-abdominal infection and pelvic inflammatory disease patients after 48 hrs by agar dilution method; procedure, shortened: as §1
# [18] = test system: Paraclostridium bifermentans; assay: Antimicrobial activity against Clostridium bifermentans isolated from intra-abdominal infection and pelvic inflammatory disease patients after 48 hrs by agar dilution method; procedure, shortened: as §1
# [19] = test system: Enterocloster clostridioformis; assay: Antimicrobial activity against Clostridium clostridioforme isolated from intra-abdominal infection and pelvic inflammatory disease patients after 48 hrs by agar dilution method; procedure, shortened: as §1
# [20] = test system: Paeniclostridium sordellii; assay: Antimicrobial activity against Clostridium sordellii isolated from intra-abdominal infection and pelvic inflammatory disease patients after 48 hrs by agar dilution method; conditions: Paraclostridium sordellii; procedure, shortened: as §1
# [21] = test system: Clostridium paraputrificum; assay: Antimicrobial activity against Clostridium paraputrificum isolated from intra-abdominal infection and pelvic inflammatory disease patients after 48 hrs by agar dilution method; procedure, shortened: as §1
# Clostridium cadaveris = assay: Antimicrobial activity against Clostridium cadaveris isolated from intra-abdominal infection and pelvic inflammatory disease patients after 48 hrs by agar dilution method; procedure, shortened: as §1
compound,measurement,setting,value
CCC[C@@H]1C[C@@H](C(=O)N[C@@H]([C@H]2O[C@H](SC)[C@H](O)[C@@H](O)[C@H]2O)[C@H](C)Cl)N(C)C1 [CLINDAMYCIN],MIC50,Bacteroides fragilis [1],1 µg/mL
same,MIC90,Bacteroides fragilis [1],4 µg/mL
same,MIC50,[2],4 µg/mL
same,MIC90,[2],8 µg/mL
same,MIC,Bacteroides fragilis [3],0.5 µg/mL
same,MIC,Prevotella intermedia [4],0.016 µg/mL
same,MIC,Finegoldia magna [5],0.25 µg/mL
same,MIC,Clostridium perfringens [6],0.125 µg/mL
same,MIC,Clostridioides difficile [7],8 µg/mL
same,MIC50,Bacteroides ovatus,2 µg/mL
same,MIC90,Bacteroides ovatus,> 16 µg/mL
same,MIC50,Phocaeicola vulgatus,0.03 µg/mL
same,MIC90,Phocaeicola vulgatus,0.5 µg/mL
same,MIC50,[8],4 µg/mL
same,MIC90,[8],> 16 µg/mL
same,MIC50,Prevotella bivia,0.03 µg/mL
same,MIC90,Prevotella bivia,> 16 µg/mL
same,MIC50,Prevotella disiens,≤ 0.016 µg/mL
same,MIC90,Prevotella disiens,0.03 µg/mL
same,MIC50,Prevotella intermedia [9],≤ 0.016 µg/mL
same,MIC90,Prevotella intermedia [9],0.03 µg/mL
same,MIC50,Prevotella nigrescens,≤ 0.016 µg/mL
same,MIC90,Prevotella nigrescens,≤ 0.016 µg/mL
same,MIC50,[10],0.03 µg/mL
same,MIC90,[10],≤ 0.016 µg/mL
same,MIC50,Prevotella denticola,0.03 µg/mL
same,MIC90,Prevotella denticola,0.03 µg/mL
same,MIC,Prevotella corporis,≤ 0.016 µg/mL
same,MIC50,Prevotella corporis,≤ 0.016 µg/mL
same,MIC90,Prevotella corporis,0.03 µg/mL
same,MIC,Prevotella buccae,≤ 0.016 µg/mL
same,MIC50,Prevotella buccae,≤ 0.016 µg/mL
same,MIC90,Prevotella buccae,0.03 µg/mL
same,MIC,[11],≤ 0.016 µg/mL
same,MIC,Porphyromonas gingivalis,≤ 0.016 µg/mL
same,MIC,Porphyromonas levii,≤ 0.016 µg/mL
same,MIC90,Fusobacterium nucleatum,0.125 µg/mL
same,MIC50,[12],0.06 µg/mL
same,MIC90,[12],0.25 µg/mL
same,MIC50,Fusobacterium varium,4 µg/mL
same,MIC90,Fusobacterium varium,16 µg/mL
same,MIC,Fusobacterium mortiferum,0.06 µg/mL
same,MIC50,Fusobacterium mortiferum,0.06 µg/mL
same,MIC90,Fusobacterium mortiferum,0.25 µg/mL
same,MIC50,Finegoldia magna [13],2 µg/mL
same,MIC90,Finegoldia magna [13],> 16 µg/mL
same,MIC50,Parvimonas micra,0.25 µg/mL
same,MIC90,Parvimonas micra,0.5 µg/mL
same,MIC,[14],0.03 µg/mL
same,MIC50,[14],0.03 µg/mL
same,MIC90,[14],0.25 µg/mL
same,MIC,Anaerococcus prevotii,0.125 µg/mL
same,MIC,Anaerococcus tetradius,0.5 µg/mL
same,MIC50,Anaerococcus tetradius,0.5 µg/mL
same,MIC50,[15],0.06 µg/mL
same,MIC90,[15],> 16 µg/mL
same,MIC50,Clostridium perfringens [16],1 µg/mL
same,MIC90,Clostridium perfringens [16],2 µg/mL
same,MIC50,Clostridioides difficile [17],8 µg/mL
same,MIC90,Clostridioides difficile [17],> 16 µg/mL
same,MIC50,[Clostridium] innocuum,1 µg/mL
same,MIC50,Thomasclavelia ramosa,4 µg/mL
same,MIC,[18],0.06 µg/mL
same,MIC,[19],0.06 µg/mL
same,MIC,[20],1 µg/mL
same,MIC,[21],8 µg/mL
same,MIC,Clostridium cadaveris,0.03 µg/mL
